In ChEMBL document CHEMBL1123606, “1,3-Diarylpyrazolo[4,5-c]- and -[5,4-c]quinolin-4-ones. 4. Synthesis and specific inhibition of benzodiazepine receptor binding” (J Med Chem, 1987):

species on record: Bos taurus; test: Displacement of 3[H]Flunitrazepam from GABA-A central benzodiazepine receptor of bovine brain membranes at 3.4 uM; type: cell membranes
Outline: (§1)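 A single-concentration screen against specific [3H]flunitrazepam (0.6 nM) binding to bovine brain membranes (0.4–0.5 mg protein). Incubation was in 50 mM Tris-HCl at 0 °C for 90 min, with compounds added in ethanol. Diazepam at 10 μM defined nonspecific binding. Bound ligand was collected by rapid glass-fibre filtration and counted by scintillation. Percent inhibition is given as means ± SEM of five determinations.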

**Q.** For `Cn1c(=O)c2c(c(-c3ccccc3)nn2-c2ccccc2)c2ccccc21`, which inhibition is on record?
**A.** 21%

biological target: not listed separately; test: Displacement of 3[H]Flunitrazepam from GABA-A central benzodiazepine receptor of bovine brain membranes; type: cell membranes, Bos taurus
Outline: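 Bovine brain membranes (0.4–0.5 mg protein) were incubated in triplicate with 0.6 nM [3H]flunitrazepam in 50 mM Tris-HCl at 0 °C for 90 min. Displacers were added in ethanol, at seven concentrations each. Nonspecific binding was defined with 10 μM diazepam. Samples were diluted with cold buffer, filtered on glass fibre and counted by scintillation. IC50 was taken from log-probit analysis; values are means ± SEM of seven determinations.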

**Q.** With `Oc1nc2ccccc2c2c1c(-c1ccccc1)nn2-c1cccc(Cl)c1` as the molecule, how does the IC50 read?
**A.** 3000 nM

**Q.** For `Cc1ccc(-n2nc(-c3ccccc3)c3c(O)nc4ccccc4c32)cc1`, which IC50 is on record?
**A.** 39000 nM

**Q.** With `Cn1c(=O)c2c(-c3ccccc3)nn(-c3ccc(Cl)cc3)c2c2ccccc21` as the molecule, how does the IC50 read?
**A.** 1160 nM

**Q.** With `Oc1nc2ccccc2c2c1c(-c1ccccc1)nn2-c1ccccc1` as the molecule, how does the IC50 read?
**A.** 21000 nM

**Q.** With `Cn1c(=O)c2c(-c3ccccc3)nn(-c3ccccc3)c2c2ccccc21` as the molecule, how does the IC50 read?
**A.** 3100 nM

**Q.** Which IC50 does the source give for `CNC1=Nc2ccc(Cl)cc2C(c2ccccc2)=[N+]([O-])C1` [CHLORDIAZEPOXIDE] here?
**A.** 0.79 nM

**Q.** For `CN1C(=O)CN=C(c2ccccc2)c2cc(Cl)ccc21` [DIAZEPAM], which IC50 is on record?
**A.** 0.025 nM

**Q.** Which IC50 does the source give for `Cc1cccc(-n2nc(-c3ccccc3)c3c(=O)n(C)c4ccccc4c32)c1` here?
**A.** 90 nM

**Q.** For `Cc1ccc(-n2nc(-c3ccccc3)c3c(=O)n(C)c4ccccc4c32)cc1`, which IC50 is on record?
**A.** 1100 nM

**Q.** Which IC50 does the source give for `Cn1c(=O)c2c(-c3ccccc3)nn(-c3cccc(Cl)c3)c2c2ccccc21` here?
**A.** 70 nM

**Q.** With `O=C1C2C=Nc3ccccc3C2=NN1c1ccccc1` (stereo not given) [CGS-8216] as the molecule, how does the IC50 read?
**A.** 0.4 nM

**Q.** For `Oc1nc2ccccc2c2c1c(-c1ccccc1)nn2-c1cccc(Br)c1`, which IC50 is on record?
**A.** 1500 nM

**Q.** With `Oc1nc2ccccc2c2c1c(-c1ccccc1)nn2-c1ccc(Cl)cc1` as the molecule, how does the IC50 read?
**A.** 30000 nM

**Q.** With `O=C1C2C=Nc3ccccc3C2=NN1c1ccc(Cl)cc1` (stereo not given) [CGS-9896] as the molecule, how does the IC50 read?
**A.** 0.6 nM

**Q.** With `COc1ccc(-n2nc3c4ccccc4[nH]cc-3c2=O)cc1` as the molecule, how does the IC50 read?
**A.** 0.1 nM

**Q.** For `Cc1cccc(-n2nc(-c3ccccc3)c3c(O)nc4ccccc4c32)c1`, which IC50 is on record?
**A.** 3000 nM

**Q.** Which IC50 does the source give for `Cn1c(=O)c2c(-c3ccccc3)nn(-c3cccc(Br)c3)c2c2ccccc21` here?
**A.** 100 nM

species on record: Bos taurus; test: Displacement of 3[H]Flunitrazepam from GABA-A central benzodiazepine receptor of bovine brain membranes at 34 uM; type: cell membranes; outline: as §1

**Q.** Which inhibition does the source give for `Oc1nc2ccccc2c2c(-c3ccccc3)nn(-c3cccc(Cl)c3)c12` here?
**A.** 8%

**Q.** With `Oc1nc2ccccc2c2c(-c3ccccc3)nn(-c3ccccc3)c12` as the molecule, how does the inhibition read?
**A.** 10%
